Screening data (PubChem)
Shown are actives, neighbours in structure and some others; about 12% of the full set was active somewhere.
Rad51 HR inh: Rad51 (human) homologous recombination inhibition. Q06609. hRad51 DNA strand exchange, fluorescence dequenching. inhibition, % at 10 µM. hit rate 0.085% among 200,000;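 active means inhibition above 40% at the single screening dose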
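System: human Rad51 nucleoprotein filaments preassembled on unlabelled ssDNA. Reagent: labelled 47-mer dsDNA for strand exchange. Schedule: 30-min compound preincubation and 15-min exchange, both room temperature. Measured by: FRET fluorescence dequenching, excitation 485 nm, emission 520 nm. Read-out: Fluorescence-based percent inhibition, control- and blank-normalised. Benchmarks: plate controls and plate blanks.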
L major viab: reduces viability of Leishmania major promastigotes; AID 1063; inhibition, % at 10 µM; hit rate 9% among 200,000; resazurin fluorescence viability;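 further: promastigotes grown with compound for 44 hours at 28 °C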
CHOP inh: blocks CHOP induction under ER stress | inhibition, % at 10 µM | AID 2732 | hit rate 3.8% among 220,000 | CHO-K1 CHOP-promoter luciferase, tunicamycin-induced, 15-18 h;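 active means compounds that reduced the stress-induced luciferase reporter signal by more than about 70% of percent inhibition, limit read from the data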
PKD1 kinase inh: blocks activity of human protein kinase D1; PKD1 kinase fluorescence polarization assay; hit rate 0.056% among 200,000; inhibition, % (concentration not given with the values); AID 797; Q15139
Wee1 stabilizer: human Wee1 degradation inhibition, primary screen; P30291; HeLa Luc-Wee1K328M stability, luciferase luminescence; 100% = proteasome inhibitor MG132 effect; reporter increase, % at 5 µM; hit rate 1.2% among 220,000; AID 1321;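 active means activation above the mean of all tested compounds plus 3 SD, set per screening run, cut at about 8.8% in these data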;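 further: cells exposed to compound for 20 h before luminescence read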
Target sequence (P30291 whole entry K328M): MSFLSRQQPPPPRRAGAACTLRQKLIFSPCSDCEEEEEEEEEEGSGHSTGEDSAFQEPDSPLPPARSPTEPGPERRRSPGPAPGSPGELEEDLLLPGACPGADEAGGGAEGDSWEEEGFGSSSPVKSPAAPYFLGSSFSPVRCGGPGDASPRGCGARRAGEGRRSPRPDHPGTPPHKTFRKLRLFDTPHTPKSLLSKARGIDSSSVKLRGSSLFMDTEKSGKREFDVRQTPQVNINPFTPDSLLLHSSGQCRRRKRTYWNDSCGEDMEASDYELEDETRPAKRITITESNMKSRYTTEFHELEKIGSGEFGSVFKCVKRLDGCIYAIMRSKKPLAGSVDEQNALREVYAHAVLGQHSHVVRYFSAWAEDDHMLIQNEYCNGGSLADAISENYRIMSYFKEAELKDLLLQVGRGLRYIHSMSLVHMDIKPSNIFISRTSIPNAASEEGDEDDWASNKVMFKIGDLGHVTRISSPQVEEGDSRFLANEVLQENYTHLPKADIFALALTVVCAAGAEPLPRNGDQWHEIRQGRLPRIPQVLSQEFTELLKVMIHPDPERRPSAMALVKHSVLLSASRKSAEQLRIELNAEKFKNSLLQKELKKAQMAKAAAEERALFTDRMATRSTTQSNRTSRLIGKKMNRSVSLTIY
Arbovirus anti: antivirals against arbovirus infection. AID 1251. hit rate 0.37% among 200,000. inhibition, % at 10 µM. arbovirus infection cell-based antiviral screen; in the data active means inhibition above about 30%
L major 1uM: L. major promastigote growth inhibition, 1 uM repeat | hit rate 13% among 1,100 | inhibition, % at 1 µM | resazurin fluorescence, 48 h | shares compounds with L major viab;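 active means inhibition above about 50% in both repeat tests, limit read from the data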
A number is an active result; n = inactive; x = not tested or not shown. Unless noted, no stated cut-off is given here; in the data, active means inhibition above about 50%; inactive means the rest.

SMILES	Rad51 HR inh	L major viab	CHOP inh	PKD1 kinase inh	Wee1 stabilizer	Arbovirus anti	L major 1uM
CCOC(=O)c1c(NC(=O)Cn2cnc([N+](=O)[O-])n2)sc(C)c1C	n	52	n	n	n	n	n
Cc1ccc(N2C(=O)C(O)(C(F)(F)F)C3=C2CC(C)(C)CC3=O)cc1 (stereo unspecified)	n	n	n	n	n	n	x
O=[N+]([O-])c1cc(Cl)ccc1-c1nc(-c2ccncc2)no1	x	n	n	n	n	n	x
Cc1nn(-c2ccccc2Cl)c(Cl)c1/C=N/Nc1cccc(C(=O)O)c1	n	n	n	n	n	n	x
CN(C)CCCNc1nc(-c2ccccc2)c2c(c1C#N)CC(C)(C)OC2	n	x	n	x	n	x	x
CCSC1=N/C(=C\c2ccc(C)s2)C(=O)S1	n	83	n	n	n	n	n
COc1ccc(C2=NCC(CSc3nnc(-c4ccc5c(c4)OCO5)o3)S2)cc1 (stereo unspecified)	n	88	n	n	n	n	91
Cc1ccc([N+](=O)[O-])cc1N=Nc1c(-c2ccc([N+](=O)[O-])cc2)[nH]n(C(N)=S)c1=O	n	88.1	78.4	n	n	n	n
Cc1ccc(N/N=C/c2c(O)cc(C)oc2=O)cc1	n	87.5	n	n	n	n	n
C=CCOc1nc(N2CCCC2)nc(N2CCCC2)n1	n	96.3	n	n	n	n	n
Cc1noc2ncnc(Sc3ccc(Br)cc3)c12	n	67.1	n	n	n	n	n
COc1ccccc1-n1cnnc1SCC(=O)Nc1ncc(Cl)cc1Cl	n	n	n	n	n	n	x
COc1ccc(-c2c(C)n([O-])c3c([n+]2=O)CCCC3)cc1	n	n	n	n	n	n	x
CNC(=S)Nc1cc(C)ccc1OC(F)F	x	n	n	n	n	n	x
CCCCCCc1cc2cc(C(=O)Nc3ccccc3)c(=O)oc2cc1O	n	86.2	70.9	n	n	n	n
COc1ccc(OC)c(CN2CCCC(C(=O)N3CCCCC3)C2)c1 (stereo unspecified)	n	n	n	n	n	n	x
Cc1c(C(=O)Nc2ccncc2)sc2nc(-c3ccc(F)cc3)cn12	n	99	n	n	n	n	n
Cc1onc(-c2ccccc2Cl)c1C(=O)NC(=S)Nc1ccc(C(C)(C)C)cc1	n	x	n	x	n	x	x
O=[N+]([O-])c1cccc(-c2nc(-c3cccs3)c(-c3cccs3)[nH]2)c1	x	n	n	n	n	n	x
Cc1nc(Oc2ccccc2)c2ccccc2n1	n	57	n	n	n	n	n
O=C1/C(=C/c2ccc(O)cc2)SC(=S)N1Cc1cccnc1	n	60	n	n	n	n	n
CCCN(Cc1cc2ccc(C)cc2[nH]c1=O)S(=O)(=O)c1ccccc1	n	64	n	n	n	n	n
CCN(CC)c1ccc(-c2nn3c(-c4n[nH]c5c4CCC5)nnc3s2)cc1	n	62	x	n	n	n	n
Cc1nnc(N2CCCCC2)c2ccccc12	n	52.5	n	n	n	n	n
N#C/C(=C\c1cn(CCOc2ccccc2)c2ccccc12)C(=O)NCc1cccs1	n	55.0	n	n	n	n	n
SMILES	Rad51 HR inh	L major viab	CHOP inh	PKD1 kinase inh	Wee1 stabilizer	Arbovirus anti	L major 1uM
COc1ccccc1Oc1cc(C#N)c(C#N)cc1-n1nnc2ccccc21	x	98	n	n	n	n	n
CC(Nc1ccc(Cl)cc1)c1cc(Cl)ccc1O (stereo unspecified)	n	n	n	n	n	n	x
Cc1ccc2nc3cc([N+](=O)[O-])cc([N+](=O)[O-])c3cc2c1	n	100.5	94.8	n	n	n	100.0
COc1cccc(C(=O)Nc2nnc(-c3ccc(Cl)cc3)o2)c1	n	x	n	x	x	n	x
CCCCN1C2CCCC1CC(NC(=O)C1CCCCC1)C2 (stereo unspecified)	n	87.6	n	n	n	n	n
CC(=O)c1ccc(N2Cc3ccccc3/C2=N\C(=O)Nc2ccc(Cl)cc2)cc1	n	n	n	n	n	n	x
CC(C)n1c(SCC(=O)Nc2nc3ccccc3s2)nc2c1c(=O)n(C)c(=O)n2C	n	n	n	n	n	n	x
Cc1cccc(Cn2nnc3c2C(=O)c2ccccc2C3=O)c1	n	100	n	n	n	n	n
Cc1ccc(S(=O)(=O)N2CCC(=O)N(CCO)CC2)cc1	n	n	n	n	n	n	x
CC12COC3(P(=O)(c4ccccc4)c4ccccc4)CC1CCC23CP(=O)(c1ccccc1)c1ccccc1 (stereo unspecified)	n	61.7	n	n	n	n	n
CCCCSc1nnc(-c2ccc(C)cc2)c2ccccc12	n	91.3	n	n	n	n	n
CC1=CCC(/C=N\Nc2nnc3c(n2)[nH]c2ccccc23)CC1 (stereo unspecified)	n	52	n	n	n	n	n
Cc1ccc(-c2nnc(N3CCN(c4ccccn4)CC3)c3ccccc23)cc1	x	90.6	n	n	n	n	n
O=C(/C=C/c1ccccc1[N+](=O)[O-])c1ccccc1Br	n	100.3	n	n	n	n	n
CCC(CC)NC(=O)CCCSc1nc2ccccc2[nH]1	n	n	n	n	n	n	x
CCCOc1ccc([N+](=O)[O-])c(N)c1	n	n	n	n	n	n	x
COc1ccc(NC(=O)c2sccc2SCc2cccc(C(F)(F)F)c2)cc1	n	99.7	n	n	n	n	n
C/C(N)=C(/C#N)C(=O)CSc1nnc(Nc2ccccc2)s1	n	54	n	n	n	n	n
O=C(CN1CCN(Cc2ccccc2)CC1)c1ccc(Br)cc1	x	82.2	n	n	n	n	n
CCN(CC)c1ccc(CN2CCCCCC2)cc1	n	89.8	n	n	n	n	n
C=CCn1c(=NC(=O)c2cccs2)sc2cccc(OC)c21	x	x	n	x	n	x	x
Cc1cc(C)cc(SCc2noc(C(=O)NCc3ccccc3)c2C(=O)NCc2ccccc2)c1	n	x	n	x	x	x	x
Cc1c(Cl)c([N+](=O)[O-])nn1CCCC(=O)N1CCN(c2ccccc2)CC1	n	n	n	n	n	n	x
O=c1oc2ccccc2nc1/C=C(O)/C=C\c1ccccc1	n	98.8	n	n	n	n	n
Nc1ccc(-c2nc3ccc(-c4nc5ccccc5o4)cc3[nH]2)cc1	n	76	n	n	n	n	n
SMILES	Rad51 HR inh	L major viab	CHOP inh	PKD1 kinase inh	Wee1 stabilizer	Arbovirus anti	L major 1uM
O=C(Nc1ccc(F)cc1F)N1CCCCC1c1cccnc1 (stereo unspecified)	n	73.2	n	n	n	n	n
CN(C)CCCN=c1cc(-c2ccccc2)oc2ccc(Cl)cc12	n	100.5	n	n	n	n	88.8
NCCNC[C@@H]1COC2(CCCCCCCCCCC2)O1	x	x	n	x	n	x	x
O=C(O)c1ccc2c(=O)n3c(nc2c1)/C(=C/c1cccc(Cl)c1Cl)CCCC3	n	n	n	n	n	n	x
CC(C)CCN(C)c1ccc(/C=N/n2cnnc2)cc1	n	82.0	n	n	n	n	n
CCc1ccc(N2CC(O)(c3cccs3)[N+]3=C2SCCC3)cc1 (stereo unspecified)	n	72	n	n	n	n	n
COc1cc(Cl)ccc1NC(=O)COc1ccccc1C(=O)N1CCN(c2ccc(O)cc2)CC1	x	62.8	n	n	n	n	n
